Results: ChEMBL document CHEMBL3414436, “Strong antibacterial properties of anion transporters: a result of depolarization and weakening of the bacterial membrane” (J Med Chem, 2015)
Active and inactive are the calls of the source. The calls are words filed in the database; no cut-off is given here.

Experiments:
Lipid bilayer = assay: Binding affinity to DPPC liposomes assessed as induction of chloride ion efflux at 35 to 45 degC after 250 secs by fluorimetric analysis; conditions: Microsome
In short: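 Lucigenin-loaded (2 mM) DPPC LUVs (100 nm extruded) containing 100 mM NaCl and 10 mM sodium phosphate pH 6.4, external dye removed by gel filtration. Vesicles diluted into 2.5 mL stirred phosphate buffer at 35, 40 or 45°C. Transporter in MeOH added at t = 50 s to 10 mol% relative to lipid; Triton X-100 lysis at 300 s. Fluorescence ex 372/em 503 nm. Average of three runs.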

Escherichia coli [1] = assay: Induction of membrane permeabilization in Escherichia coli SK037 expressing TolC mutant at 40 times MIC after 2 hrs by diSC25 dye-based fluorescence assay; assay type: functional, organism-based
In short: (§1)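 E. coli SK037 grown overnight in LB at 37°C, washed in 5 mM HEPES pH 7.3 with 20 mM glucose and diluted to A600 0.15. diSC25 (1 µM final) equilibrated 1 h at 37°C to a stable baseline. Compound in DMSO added to 0.4 mM or 1 mM final. Fluorescence ex 600/em 660 nm followed ~2 h with stirring at 37°C.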

Escherichia coli [2] = assay: Induction of membrane depolarization in Escherichia coli SK037 expressing TolC mutant at 40 times MIC after 2 hrs by diSC25 dye-based fluorescence assay; assay type: functional, organism-based; in short: as §1
Escherichia coli [3] = assay: Antibacterial activity against Escherichia coli SK037 expressing TolC mutant assessed as change in cell morphology and membrane damage after 12 to 24 hrs by field emission scanning electron microscopic analysis; assay type: functional, organism-based
In short: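 E. coli SK037 grown in LB, washed three times, resuspended in 10 mM PBS pH 7.4 and diluted to A600 1.20 (9 x 10^8 CFU/mL). Cells exposed to 0.04 mM or 0.08 mM compound (added in DMSO) on poly-lysine-coated glass slides at 37°C for 12 h or 24 h. Fixed with 2.5% glutaraldehyde, stained with 1% OsO4, ethanol-dehydrated, critical-point dried, carbon-coated, imaged by field emission SEM.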

[4] = Binding affinity to egg yolk phosphotidylcholine liposomes assessed as induction of chloride ion efflux after 250 secs by fluorimetric analysis relative to lipid
In short: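 EYPC LUVs (100 nm extruded) loaded with 2 mM lucigenin, 100 mM NaCl and 10 mM sodium phosphate pH 6.4. Liposomes are suspended in NaNO3 buffer at 37 °C. Transporter in MeOH, at various concentrations, is added at 50 s and Triton X-100 lysis at 300 s. Chloride efflux is read as lucigenin fluorescence (ex 372, em 503 nm). Traces are averaged over triplicates.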

[5] = Induction of nitrate anions efflux in chloroform phase at 1 mM by fluorescence-based U-tube method; assay type: physicochemical; conditions: 1000 µM
In short: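 U-tube: 10 mL chloroform containing 1 mM ionophore separates 5 mL of 0.1 mM aqueous lucigenin (donor arm) from 5 mL water (receiving arm). Lucigenin fluorescence in the receiving phase is monitored at ex 372 and em 503 nm. Neat chloroform serves as control.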

Escherichia coli [6] = assay: Antibacterial activity against wild type Escherichia coli DH5alpha measured for 24 hrs; assay type: functional, DH5[alpha]
In short: (§2)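 Broth microdilution in LB at 37°C. Overnight precultures regrown to OD600 0.5, then diluted to OD600 0.1. Compound added in DMSO, final DMSO max 2.5% (v/v). Plates stirred; OD600 read at 0, 4, 8 and 24 h. MIC taken as lowest concentration with no detectable growth. Triplicates from independent cultures.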

Escherichia coli [7] = assay: Antibacterial activity against Escherichia coli SK037 expressing TolC mutant measured for 24 hrs; assay type: functional; in short: as §2
Bacillus thuringiensis = assay: Antibacterial activity against Bacillus thuringiensis HD73 measured for 24 hrs; assay type: functional
In short: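 Broth microdilution in LB. Overnight 37 °C preculture, regrown to OD600 0.5, diluted to OD600 0.1. Wells hold culture plus compound in DMSO (DMSO max 2.5% v/v final). Incubated at 37 °C with stirring, OD600 read at 0, 4, 8 and 24 h. MIC is the lowest concentration with no detectable growth. Triplicates from independent cultures.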

Escherichia coli [8] = assay: Ratio of MIC for wild type Escherichia coli DH5alpha to MIC for Escherichia coli SK037 expressing TolC mutant; assay type: functional
[9] = Hemolytic activity in human RBC at 25 uM after 1 hr relative to control; assay type: ADME, cell-based, Erythrocyte; conditions: red blood cells (RBC), read-out: Activity
In short: (§3)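 Human type O erythrocytes are washed in PBS and used at 2% v/v. Two-fold serial dilutions in DMSO are added, then incubated for 1 or 24 h at 37 °C with gentle shaking. After centrifugation at 2000g, hemoglobin release is read as supernatant A405. It is normalized to PBS (0%) and 0.5% Triton X-100 (100%). Mean of three experiments.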

[10] = Hemolytic activity in human RBC at 25 uM after 24 hrs relative to control; assay type: cell-based, Erythrocyte; conditions: red blood cells (RBC), read-out: Activity; in short: as §3
[11] = Escherichia coli, DH5[alpha], 24 h, read-out: MIC
[12] = Escherichia coli, SK037, 24 h, read-out: MIC
[13] = Bacillus thuringiensis, HD73, 24 h, read-out: MIC

Compound | EC50 [4] | MIC (Escherichia coli [6]; [11]) | MIC (Escherichia coli [7]; [12]) | MIC (Bacillus thuringiensis; [13]) | Ratio (Escherichia coli [8]) | further results
C(#Cc1ccc(C[n+]2cn(Cc3cccc(Cn4c[n+](Cc5ccc(C#Cc6ccccc6)cc5)c5ccccc54)n3)c3ccccc32)cc1)c1ccccc1 | – | – | – | – | – | Activity (Lipid bilayer): Active; Activity (Escherichia coli [1]): Active; Activity (Escherichia coli [2]): Active; Activity (Escherichia coli [3]): Dose-dependent effect
C(#Cc1ccc(C[n+]2cn(Cc3cccc(Cn4c[n+](Cc5ccc(C#Cc6ccccc6)cc5)c5ccccc54)n3)c3ccccc32)cc1)c1ccccc1.O=S(=O)([N-]S(=O)(=O)C(F)(F)F)C(F)(F)F.O=S(=O)([N-]S(=O)(=O)C(F)(F)F)C(F)(F)F [listing 1 of 2 here] | 5.6 mol% | 50 µM | 10 µM | 10 µM | 2.5 | Activity [5]: Not Active
C(#Cc1ccc(Cn2c[n+](Cc3ccc(C#Cc4ccccc4)cc3)c3ccccc32)cc1)c1ccccc1.O=S(=O)([N-]S(=O)(=O)C(F)(F)F)C(F)(F)F [listing 1 of 2 here] | 5.8 mol% | > 100 µM | 25 µM | 10 µM | 2.5 | –
C(#Cc1ccc(Cn2c[n+](Cc3ccc(C#Cc4ccccc4)cc3)c3ccccc32)cc1)c1ccccc1.O=S(=O)([N-]S(=O)(=O)C(F)(F)F)C(F)(F)F [listing 2 of 2 here] | – | – | – | – | – | Activity (Escherichia coli [1]): Active
C(#Cc1ccc(C[n+]2cn(Cc3cccc(Cn4c[n+](Cc5ccc(C#Cc6ccccc6)cc5)c5ccccc54)n3)c3ccccc32)cc1)c1ccccc1.O=S(=O)([N-]S(=O)(=O)C(F)(F)F)C(F)(F)F.O=S(=O)([N-]S(=O)(=O)C(F)(F)F)C(F)(F)F [listing 2 of 2 here] | – | – | – | – | – | Activity (Lipid bilayer): Active; Activity (Escherichia coli [1]): Active; Activity (Escherichia coli [2]): Active
C(#Cc1ccc(Cn2c[n+](Cc3ccc(C#Cc4ccccc4)cc3)c3ccccc32)cc1)c1ccccc1.[Br-] | 14.8 mol% | > 100 µM | > 100 µM | 10 µM | – | –
C(#Cc1ccc(C[n+]2cn(Cc3cccc(Cn4c[n+](Cc5ccc(C#Cc6ccccc6)cc5)c5ccccc54)n3)c3ccccc32)cc1)c1ccccc1.O=S(=O)([O-])C(F)(F)F.O=S(=O)([O-])C(F)(F)F | 0.46 mol% | – | – | – | 2.5 | Activity [5]: Active; MIC (Escherichia coli [6]): 25 µM; MIC (Escherichia coli [7]): 10 µM; MIC (Bacillus thuringiensis): 2 µM; hemolysis at 1 h, 25 µM [9]: < 10%; hemolysis at 24 h, 25 µM [10]: 10%
C(#Cc1ccc(C[n+]2cn(Cc3cccc(Cn4c[n+](Cc5ccc(C#Cc6ccccc6)cc5)c5ccccc54)n3)c3ccccc32)cc1)c1ccccc1.[Br-].[Br-] | 14 mol% | – | 10 µM | – | 10 | Activity [5]: Not Active; MIC (Escherichia coli [6]): 100 µM; MIC (Bacillus thuringiensis): 10 µM
C(#Cc1ccc(C[n+]2cn(-c3cccc(-n4c[n+](Cc5ccc(C#Cc6ccccc6)cc5)c5ccccc54)n3)c3ccccc32)cc1)c1ccccc1.O=S(=O)([N-]S(=O)(=O)C(F)(F)F)C(F)(F)F.O=S(=O)([N-]S(=O)(=O)C(F)(F)F)C(F)(F)F | 6.9 mol% | > 100 µM | > 100 µM | 10 µM | – | –
C(#Cc1ccc(C[n+]2cn(-c3cccc(-n4c[n+](Cc5ccc(C#Cc6ccccc6)cc5)c5ccccc54)n3)c3ccccc32)cc1)c1ccccc1.[Br-].[Br-] | 24 mol% | > 100 µM | > 100 µM | 10 µM | – | –
C(#Cc1ccc(C[n+]2cn(-c3cccc(-n4c[n+](Cc5ccc(C#Cc6ccccc6)cc5)c5ccccc54)n3)c3ccccc32)cc1)c1ccccc1.O=S(=O)([O-])C(F)(F)F.O=S(=O)([O-])C(F)(F)F | 12 mol% | – | – | – | – | MIC (Escherichia coli [6]): >100 µM; MIC (Bacillus thuringiensis): 10 µM
